Assay results as given in ChEMBL document CHEMBL3865789, “Synthesis and biological evaluation of isomeric methoxy substitutions on anti-cancer indolyl-pyridinyl-propenones: Effects on potency and mode of activity” (2016).
Activity calls are given as the source filed them. No cut-off for these calls is given here.

Assays:
[1] = Growth inhibition of human U251 cells after 48 hrs by sulforhodamine B colorimetric assay; type: functional; conditions: U-251, 48 h
How it was run: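 U251 glioblastoma cells kept in DMEM with 10% FBS at 37°C, 5% CO2. Compounds in DMSO; vehicle-only controls. SRB colorimetric read-out at a 48 h end-point. Mean ± S.D. of three separate SRB assays.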

U-251 [2] = assay: Induction of methuosis in human U251 cells assessed as vacuolization at 2.5 uM after 48 hrs by phase contrast microscopic analysis; type: functional, cell-based
[3] = Growth inhibition of human U251 cells at 10 uM after 48 hrs by sulforhodamine B colorimetric assay relative to control; type: functional; conditions: U-251, 48 h, read-out: GI
How it was run: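 U251 glioblastoma cells kept in DMEM with 10% FBS at 37°C, 5% CO2. Compounds in DMSO; vehicle-only controls. SRB colorimetric read-out at a 48 h end-point. GI50 relative to untreated control calculated by the NCI-60 protocol; top concentration tested 10 μM. Mean ± S.D. of three separate SRB assays.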

U-251 [4] = assay: Mitotic arrest in human U251 cells assessed as accumulation at G2/M phase at >=500 nM after 24 hrs by propidium iodide staining based flow cytometric analysis; type: functional, cell-based
How it was run: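 U251 cells seeded at 3.5 × 10^5 per 60 mm dish and treated the next day for 24 h. Attached and detached cells were harvested by trypsin and fixed in ice-cold 70% ethanol. They were then suspended in PBS with 6.25 mM MgSO4 and 1 mM CaCl2, RNase A-treated at 37 °C for 15 min and stained with propidium iodide. DNA content was read by flow cytometry.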

U-251 [5] = assay: Induction of methuosis in human U251 cells assessed as formation of membrane blebs on cell surface at 2.5 uM after 48 hrs by phase contrast microscopic analysis; type: functional, cell-based
U-251 [6] = assay: Induction of methuosis in human U251 cells assessed as rounding of cell body at 2.5 uM after 48 hrs by phase contrast microscopic analysis; type: functional, cell-based
U-251 [7] = assay: Induction of microtubule disruption in human U251 cells up to 2.5 uM by DAPI staining based immunofluorescence microscopy; type: cell-based
How it was run: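 U251 cells seeded on glass coverslips, 350,000 per 60 mm dish. One day later, fresh medium with compound at the stated concentrations was added for 24 h. Cells were fixed and stained with monoclonal anti-α-tubulin, then Alexa Fluor 568 goat anti-mouse IgG. Nuclei counterstained with DAPI.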

U-251 [8] = assay: Induction of methuosis in human U251 cells assessed as rounding of cell body at 2.5 uM after 24 hrs by phase contrast microscopic analysis; type: functional, cell-based
U-251 [9] = assay: Induction of methuosis in human U251 cells assessed as cell detachment from dish at 2.5 uM after 24 hrs by phase contrast microscopic analysis; type: functional, cell-based

Compound	GI50 [1] [µM]	inhibition of growth at 10 µM [3] [%]	further results
COc1cc(OC)c(C(=O)/C=C/c2c(C)[nH]c3ccc(OC)cc23)c(OC)c1	3.74	–	–
COc1cccc2[nH]c(C)c(/C=C/C(=O)c3ccncc3)c12	8.67	–	Activity (U-251 [2]): Active
COc1ccc2c(c1)c(/C=C/C(=O)c1ccncc1)c(C)n2C	> 10	< 50	–
COc1cc2[nH]c(C)c(/C=C/C(=O)c3ccncc3)c2cc1OC	> 10	< 50	–
COc1ccc2c(/C=C/C(=O)c3ccncc3)c(C(F)(F)F)[nH]c2c1	> 10	< 50	–
COc1cccc2c(/C=C/C(=O)c3ccncc3)c(C)[nH]c12	4.42	–	–
COc1ccc2[nH]c(C)c(/C=C/C(=O)c3cc(OC)c(OC)c(OC)c3)c2c1	> 10	< 50	–
COc1ccc2c(/C=C/C(=O)c3ccncc3)c(C)[nH]c2c1	0.09	–	Activity (U-251 [4]): Active; Activity (U-251 [2]): Active; Activity (U-251 [5]): Active; Activity (U-251 [6]): Active; Activity (U-251 [7]): Active; Activity (U-251 [8]): Active; Activity (U-251 [9]): Active
